Data set [1] has as its target T1, Amine oxidase [flavin-containing] B (Homo sapiens, UniProt P27338).
T1 sequence (P27338 whole entry): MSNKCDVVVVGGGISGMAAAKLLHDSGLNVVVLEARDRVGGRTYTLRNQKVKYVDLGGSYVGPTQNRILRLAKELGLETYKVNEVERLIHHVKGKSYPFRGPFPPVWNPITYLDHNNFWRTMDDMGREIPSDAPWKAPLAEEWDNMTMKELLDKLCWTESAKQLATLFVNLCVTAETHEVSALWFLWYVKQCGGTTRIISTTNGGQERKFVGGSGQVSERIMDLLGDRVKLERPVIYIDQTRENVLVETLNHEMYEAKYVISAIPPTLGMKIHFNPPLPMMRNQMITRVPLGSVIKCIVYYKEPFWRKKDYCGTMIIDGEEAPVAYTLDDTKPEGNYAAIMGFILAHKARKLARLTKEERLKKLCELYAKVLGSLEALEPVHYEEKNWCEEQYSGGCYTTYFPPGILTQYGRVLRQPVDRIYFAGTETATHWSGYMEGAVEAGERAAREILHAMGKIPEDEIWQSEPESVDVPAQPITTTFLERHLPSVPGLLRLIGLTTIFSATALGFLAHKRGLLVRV
Description: Inhibition of human recombinant MAOB expressed in baculovirus-infected BTI insect cells after 1 hr by Cheng-Prusoff equation analysis.

Data set [2] deals with T2, MAO-A (amine oxidase [flavin-containing] A) (Homo sapiens, UniProt P21397).
T2 sequence (P21397 whole entry): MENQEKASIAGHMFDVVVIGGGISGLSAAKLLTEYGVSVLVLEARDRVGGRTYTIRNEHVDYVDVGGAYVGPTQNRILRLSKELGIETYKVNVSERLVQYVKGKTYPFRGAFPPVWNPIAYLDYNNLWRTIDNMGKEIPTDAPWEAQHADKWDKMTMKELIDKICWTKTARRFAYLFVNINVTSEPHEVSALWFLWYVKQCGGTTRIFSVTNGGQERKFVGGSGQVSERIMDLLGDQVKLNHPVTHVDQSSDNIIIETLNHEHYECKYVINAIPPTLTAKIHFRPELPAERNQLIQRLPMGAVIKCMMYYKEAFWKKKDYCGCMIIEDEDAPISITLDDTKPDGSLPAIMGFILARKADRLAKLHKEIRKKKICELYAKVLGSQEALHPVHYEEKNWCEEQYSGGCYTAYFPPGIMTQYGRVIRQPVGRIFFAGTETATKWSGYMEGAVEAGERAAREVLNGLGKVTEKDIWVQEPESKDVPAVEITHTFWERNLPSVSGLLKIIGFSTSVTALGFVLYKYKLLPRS
Kind of data set: (§1) Inhibition of human recombinant MAOA expressed in baculovirus-infected BTI insect cells at 10 uM after 1 hr by MAO-GLO two-step bioluminescence assay. In outline:
(§2)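 Recombinant human MAO-A or MAO-B from baculovirus-infected BTI insect cells; test compound at […], in triplicate in vitro; activity measured by luminescent method (Valley et al.); percent inhibition given as mean ± SD, n = 3.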

In data set [3] the target is T3, MAO-B (amine oxidase [flavin-containing] B) (Homo sapiens, UniProt P27338).
T3 sequence (P27338 whole entry): T1 sequence (P27338 whole entry)
Description: Inhibition of human recombinant MAOB expressed in baculovirus-infected BTI insect cells at 10 uM after 1 hr by MAO-GLO two-step bioluminescence assay. In outline: as §2

Data set [4] deals with T4, Tryptophan 2,3-dioxygenase (Ralstonia metallidurans (strain CH34 / ATCC 43123 / DSM 2839)) (UniProt Q1LK00).
T4 sequence (whole entry): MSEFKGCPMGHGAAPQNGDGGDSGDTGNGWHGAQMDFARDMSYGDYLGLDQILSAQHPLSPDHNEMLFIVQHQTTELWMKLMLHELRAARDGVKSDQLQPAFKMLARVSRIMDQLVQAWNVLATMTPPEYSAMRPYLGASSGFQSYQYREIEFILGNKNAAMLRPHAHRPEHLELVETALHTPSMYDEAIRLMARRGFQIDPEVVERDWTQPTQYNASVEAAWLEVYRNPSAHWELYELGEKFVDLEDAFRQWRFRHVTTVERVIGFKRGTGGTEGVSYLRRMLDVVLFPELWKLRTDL
Description: Inhibition of Ralstonia metallidurans TDO using L-tryptophan as substrate at 25 uM by fluorimetric method. The following applies: Cupriavidus metallidurans. In outline: (§3)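 Human IDO activity read colourimetrically, rmTDO activity read fluorometrically; compounds tested in vitro at […]; percent inhibition as mean ± SD, n = 3.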

In data set [5] the target is Indoleamine 2,3-dioxygenase 1 (Homo sapiens) (UniProt P14902). Kind of data set: Inhibition of human IDO using L-tryptophan as substrate at 25 uM by colorimetric method. In outline: as §3
Data set [6] addresses T1, Amine oxidase [flavin-containing] B. Kind of data set: Inhibition of human recombinant MAOB expressed in baculovirus-infected BTI insect cells by Lineweaver-Burk plot analysis.
Data set [7] has as its target T5, Amine oxidase [flavin-containing] A (Homo sapiens, UniProt P21397).
T5 sequence (P21397 whole entry): T2 sequence (P21397 whole entry)
Described as §1. The following applies: 1 h, 10 µM. The method, boiled down:
as §2

The values below come from ChEMBL document CHEMBL1914298, “Synthesis and inhibition study of monoamine oxidase, indoleamine 2,3-dioxygenase and tryptophan 2,3-dioxygenase by 3,8-substituted 5H-indeno[1,2-c]pyridazin-5-one derivatives” (Eur J Med Chem, 2011).

Active and inactive are the calls of the source. The calls are words filed in the database; no cut-off is given here.

Sequence of Indoleamine 2,3-dioxygenase 1 (Homo sapiens) (P14902 whole entry, looked up): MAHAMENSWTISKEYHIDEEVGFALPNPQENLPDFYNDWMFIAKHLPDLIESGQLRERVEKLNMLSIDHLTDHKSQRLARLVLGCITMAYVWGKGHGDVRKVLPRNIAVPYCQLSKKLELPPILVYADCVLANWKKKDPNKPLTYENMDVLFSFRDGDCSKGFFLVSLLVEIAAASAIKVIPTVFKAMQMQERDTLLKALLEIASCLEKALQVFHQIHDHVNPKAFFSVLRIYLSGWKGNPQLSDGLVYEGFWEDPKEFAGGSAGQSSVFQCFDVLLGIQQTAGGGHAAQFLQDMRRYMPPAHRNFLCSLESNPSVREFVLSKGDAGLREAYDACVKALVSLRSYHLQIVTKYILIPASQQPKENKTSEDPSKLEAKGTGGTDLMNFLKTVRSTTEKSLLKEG

As for `Cc1cccc(COc2ccc3c(c2)-c2nnc(C)cc2C3=O)c1`, the Ki in data set [1] turned out to be 480 nM. Also, the inhibition at 1 h, 10 µM in data set [2] amounted to 17%; in data set [3] it was 90%. Further, the inhibition in data set [4] was determined as 66%; in data set [5], 14%.

For the compound `Cc1cc2c(nn1)-c1cc(OCc3cccc(Cl)c3)ccc1C2=O`, the Ki in data set [1] was determined as 160 nM; in data set [6] it was 110 nM. Also, the figures for the inhibition at 1 h, 10 µM in data set [2] and in data set [3] were 15% and 93%, respectively. Besides, the inhibition in data set [4] turned out to be 19%; in data set [5] it was 25%.

Take `Cc1cc2c(nn1)-c1cc(OCCCC(F)(F)F)ccc1C2=O`: in data set [7], the “inhibition (INH)” value is “Not Active”. In data set [3], the inhibition at 1 h, 10 µM amounted to 92%. The inhibition turned out to be 31% in data set [4] and 19% in data set [5].

Take `COc1ccc2c(c1)-c1nnc(-c3cccc(C(F)(F)F)c3)cc1C2=O`: the “inhibition (INH)” value in data set [7] is given as “Not Active”. Moreover, the inhibition at 1 h, 10 µM in data set [3] stood at 36%. For the same compound, the inhibition in data set [4] came to 18%. The inhibition result in data set [5] was “inactive”.

Consider `O=C1c2ccc(OCc3ccccc3)cc2-c2nnc(-c3cccc(C(F)(F)F)c3)cc21`, for which the inhibition at 1 h, 10 µM in data set [2] is 10%; in data set [3], 7%. Moreover, in data set [4], the inhibition entry is “inactive”. For the same compound, the inhibition in data set [5] stood at 17%.

Turning to `O=C1c2ccc(OCCCC(F)(F)F)cc2-c2nnc(-c3cccc(C(F)(F)F)c3)cc21`, the “inhibition (INH)” value in data set [7] is “Not Active”. In addition, the inhibition at 1 h, 10 µM in data set [3] is 57%. In data set [4], this compound registered an inhibition of 20%. The inhibition entry in data set [5] is “inactive”.
